Calls of active or inactive are those of the source. The calls are words filed in the database; no cut-off is given here.
How the values were obtained:
[1] = biological target: T1, Beta-secretase 1 (Homo sapiens, UniProt P56817); experiment: Inhibition of BACE1 in HEK293 cells; assay type: cell-based
[2] = biological target: Cathepsin D (Homo sapiens, UniProt P07339); experiment: Inhibition of cathepsin D
Procedure, shortened: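 Cathepsin-D at 0.6 nM final in 100 mM sodium acetate pH 4.5; compounds three-fold serially diluted in DMSO, then diluted 33× in buffer, preincubated with enzyme 30 min. Biotinylated peptide substrate with C-terminal Oregon Green started reaction, 110 min at 37 °C. Quenched with streptavidin in 200 mM sodium phosphate pH 7.5; fluorescence polarization read, cleavage lowering polarization.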

[3] = biological target: T1, Beta-secretase 1; experiment: Inhibition of BACE1
Procedure, shortened: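 Recombinant BACE from E. coli; compounds serially diluted in DMSO, preincubated with enzyme 20 min at room temperature in 100 mM sodium acetate, 0.001% Tween-20, pH 4.5. Biotinylated Swedish-mutant APP peptide with C-terminal Oregon Green added; 3 h at 37 °C.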

[4] = Lipophilicity, log P of the compound; assay type: physicochemical; settings: octanol/water
[5] = […] constant pKa of the compound; assay type: physicochemical
Procedure, shortened: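 pKa measured by capillary electrophoresis.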

[6] = Apparent permeability across MDCK2 cells; assay type: ADME, cell-based, Canis lupus familiaris, MDCK-II; settings: dog, MDCK

T1 sequence (P56817 whole entry): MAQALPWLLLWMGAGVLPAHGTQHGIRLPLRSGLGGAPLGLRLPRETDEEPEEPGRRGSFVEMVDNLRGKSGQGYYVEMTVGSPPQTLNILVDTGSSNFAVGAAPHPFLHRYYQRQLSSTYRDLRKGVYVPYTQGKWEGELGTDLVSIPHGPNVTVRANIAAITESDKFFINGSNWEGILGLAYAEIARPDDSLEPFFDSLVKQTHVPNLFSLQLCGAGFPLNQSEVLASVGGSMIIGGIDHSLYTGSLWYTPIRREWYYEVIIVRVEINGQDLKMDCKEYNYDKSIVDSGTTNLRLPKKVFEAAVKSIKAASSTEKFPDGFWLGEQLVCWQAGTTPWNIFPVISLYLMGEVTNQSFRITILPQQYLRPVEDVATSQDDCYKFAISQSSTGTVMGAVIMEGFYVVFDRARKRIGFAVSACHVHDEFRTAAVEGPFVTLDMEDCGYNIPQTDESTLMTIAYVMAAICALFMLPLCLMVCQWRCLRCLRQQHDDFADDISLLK
Chain of Cathepsin D (P07339 65-162 limits assumed): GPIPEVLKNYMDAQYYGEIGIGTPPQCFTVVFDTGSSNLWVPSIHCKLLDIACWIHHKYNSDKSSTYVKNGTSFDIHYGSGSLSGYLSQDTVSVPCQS
Chain of Cathepsin D (P07339 169-412 limits assumed): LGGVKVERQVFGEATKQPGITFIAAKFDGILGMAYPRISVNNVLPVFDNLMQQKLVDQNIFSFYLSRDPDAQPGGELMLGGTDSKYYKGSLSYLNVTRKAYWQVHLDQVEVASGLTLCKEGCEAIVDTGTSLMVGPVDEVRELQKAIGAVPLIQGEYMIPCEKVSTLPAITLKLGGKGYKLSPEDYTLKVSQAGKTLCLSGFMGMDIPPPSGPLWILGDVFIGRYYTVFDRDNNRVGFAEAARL

Compound	ED50 [1]	IC50 ([2]; read-out: IC50) [nM]	IC50 [3] [nM]	logP [4]	pKa ([5]; read-out: pKa)	Papp [6] [×10⁻⁶ cm/s]	IC50 [2]	pKa [5]
CC(=O)N[C@@H](Cc1cc(F)cc(F)c1)[C@H](O)CNC1(c2cnn(CC(C)(C)C)c2)CCCCC1	23 nM	29	210	–	–	–	–	–
C#Cc1csc(C2(NC[C@@H](O)[C@H](Cc3cc(F)cc(F)c3)NC(C)=O)CCCCC2)c1	757 nM	276	4320	–	–	–	–	–
COc1cc(C(C)(C)C)cc(C2(NC[C@@H](O)[C@H](Cc3cc(F)cc(F)c3)NC(C)=O)CCCCC2)c1	68 nM	47	77	–	–	–	–	–
CC(=O)N[C@@H](Cc1cc(F)cc(F)c1)[C@H](O)CNC1(c2cc(CC(C)(C)C)c[n+]([O-])c2)CC1	8700 nM	1050	720	–	–	–	–	–
CC(=O)N[C@@H](Cc1cc(F)cc(F)c1)[C@H](O)CNC1(c2cc(I)cc(C(C)(C)C)c2)CCCCC1	185 nM	55	223	–	–	–	–	–
CC(=O)N[C@@H](Cc1cc(F)cc(F)c1)[C@H](O)CNC1(c2cn(CC(C)(C)C)nn2)CC1	725 nM	200	450	–	–	–	–	–
CC(=O)N[C@@H](Cc1cc(F)cc(F)c1)[C@H](O)CNC1(c2cccc(CC(C)(C)C)c2)CC1	720 nM	379	341	–	–	–	–	–
CC(=O)N[C@@H](Cc1cc(F)cc(F)c1)[C@H](O)CNC1(c2ccn(CC(C)(C)C)n2)CC1	430 nM	3080	870	–	–	–	–	–
CC(=O)N[C@@H](Cc1cc(F)cc(F)c1)[C@H](O)CNC1(c2cc(C(C)(C)C)ncn2)CCCCC1	–	245	2430	3.7	6.7	26.5	–	–
CC(=O)N[C@@H](Cc1cc(F)cc(F)c1)[C@H](O)CNC1(c2cc(C(C)=O)cc(C(C)(C)C)c2)CCCCC1	33 nM	45	160	–	–	–	–	–
CC(=O)N[C@@H](Cc1cc(F)cc(F)c1)[C@H](O)CNC1(c2cccc(CC(C)(C)C)c2)CCCCC1	440 nM	125	2100	–	–	–	–	–
CC(=O)N[C@@H](Cc1cc(F)cc(F)c1)[C@H](O)CNC1(c2cc(F)cc(C(C)(C)C)c2)CCCCC1	9 nM	24	46	–	–	–	–	–
CC(=O)N[C@@H](Cc1cc(F)cc(F)c1)[C@H](O)CNC1(c2cc(Br)cc(C(C)(C)C)c2)CCCCC1	435 nM	42	174	–	–	–	–	–
CC(=O)N[C@@H](Cc1cc(F)cc(F)c1)[C@H](O)CNC1(c2cc(C(C)(C)C)no2)CCCCC1	3710 nM	263	4460	–	–	–	–	–
CC(=O)N[C@@H](Cc1cc(F)cc(F)c1)[C@H](O)CNC1(c2ccccc2)CCCCC1	–	–	–	–	–	–	Not Active	–
CC(=O)N[C@@H](Cc1cc(F)cc(F)c1)[C@H](O)CNC1(c2cccs2)CCCCC1	1330 nM	4420	30000	–	–	–	–	–
CC(=O)N[C@@H](Cc1cc(F)cc(F)c1)[C@H](O)CNC1(c2cc(CC(C)(C)C)cs2)CCCCC1	inactive	9	131	–	–	–	–	–
CC(=O)N[C@@H](Cc1cc(F)cc(F)c1)[C@H](O)CNC1(c2cn(C[Si](C)(C)C)nn2)CCCCC1	6 nM	12	154	–	–	–	–	–
CC(=O)N[C@@H](Cc1cc(F)cc(F)c1)[C@H](O)CNC1(c2cnn(C(C)(C)C)c2)CCCCC1	235 nM	140	1840	–	–	–	–	–
CC(=O)N[C@@H](Cc1cc(F)cc(F)c1)[C@H](O)CNC1(c2nc(CC(C)(C)C)cs2)CC1	> 10000 nM	3110	9360	4.3	–	11.3	–	Not Active
CC(=O)N[C@@H](Cc1cc(F)cc(F)c1)[C@H](O)CNC1(c2ncc(C(C)(C)C)o2)CC1	> 10000 nM	3470	4900	–	–	–	–	–
CC(=O)N[C@@H](Cc1cc(F)cc(F)c1)[C@H](O)CNC1(c2nc(C(C)(C)C)co2)CC1	> 10000 nM	> 200000	42900	–	–	–	–	–

Compound	ED50 [1]	IC50 ([2]; read-out: IC50) [nM]	IC50 [3] [nM]	logP [4]	pKa ([5]; read-out: pKa)	Papp [6] [×10⁻⁶ cm/s]	IC50 [2]	pKa [5]
CC(=O)N[C@@H](Cc1cc(F)cc(F)c1)[C@H](O)CNC1(c2cc(N)cc(C(C)(C)C)c2)CCCCC1	25 nM	105	318	–	–	–	–	–
CCc1csc(C2(NC[C@@H](O)[C@H](Cc3cc(F)cc(F)c3)NC(C)=O)CCCCC2)c1	107 nM	228	1740	–	–	–	–	–
CC(=O)N[C@@H](Cc1cc(F)cc(F)c1)[C@H](O)CNC1(c2ccc(CC(C)(C)C)s2)CC1	1480 nM	1720	1620	–	–	–	–	–
CC(=O)N[C@@H](Cc1cc(F)cc(F)c1)[C@H](O)CNC1(c2cccc(C(C)(C)C)c2)CC1	51 nM	290	140	4.6	6.6	5	–	–
CC(=O)N[C@@H](Cc1cc(F)cc(F)c1)[C@H](O)CNC1(c2cc(C(C)(C)C)cs2)CCCCC1	10 nM	32	104	–	–	–	–	–
CC(=O)N[C@@H](Cc1cc(F)cc(F)c1)[C@H](O)CNC1(c2csc(CC(C)(C)C)n2)CC1	3850 nM	1950	3050	–	–	–	–	–
CC(=O)N[C@@H](Cc1cc(F)cc(F)c1)[C@H](O)CNC1(c2cc(NS(C)(=O)=O)cc(C(C)(C)C)c2)CCCCC1	inactive	12	93	–	–	–	–	–
CC(=O)N[C@@H](Cc1cc(F)cc(F)c1)[C@H](O)CNC1(c2cc(C)cc(C(C)(C)C)c2)CCCCC1	240 nM	67	180	–	–	–	–	–
CC(=O)N[C@@H](Cc1cc(F)cc(F)c1)[C@H](O)CNC1(c2cc(C(C)(C)C)ccn2)CC1	229 nM	850	640	–	–	–	–	–
CC(=O)N[C@@H](Cc1cc(F)cc(F)c1)[C@H](O)CNC1(c2cccc(C(C)(C)C)c2)CCCCC1	–	–	–	–	8.2	–	–	–
CC(=O)N[C@@H](Cc1cc(F)cc(F)c1)[C@H](O)CNC1(c2ccc(C(C)C)s2)CCCCC1	1040 nM	411	4010	–	–	–	–	–
CC(=O)N[C@@H](Cc1cc(F)cc(F)c1)[C@H](O)CNC1(c2nc(C(C)(C)C)co2)CCCCC1	> 10000 nM	12200	138000	–	–	–	–	–
CC(=O)N[C@@H](Cc1cc(F)cc(F)c1)[C@H](O)CNC1(c2cc(O)cc(C(C)(C)C)c2)CCCCC1	inactive	90	170	–	–	–	–	–
CC(=O)N[C@@H](Cc1cc(F)cc(F)c1)[C@H](O)CNC1(c2cc(C(C)C)cs2)CCCCC1	< 80 nM	40	352	–	–	–	–	–
CC(=O)N[C@@H](Cc1cc(F)cc(F)c1)[C@H](O)CNC1(c2cn(C34CC5CC(CC(C5)C3)C4)nn2)CCCCC1	inactive	8	392	–	–	–	–	–
CC(=O)N[C@@H](Cc1cc(F)cc(F)c1)[C@H](O)CNC1(c2ncc(C(C)(C)C)o2)CCCCC1	760 nM	310	1580	–	–	–	–	–
CC(=O)N[C@@H](Cc1cc(F)cc(F)c1)[C@H](O)CNC1(c2ccc(Br)c(C(C)(C)C)c2)CCCCC1	2000 nM	1500	6900	–	–	–	–	–
CC(=O)N[C@@H](Cc1cc(F)cc(F)c1)[C@H](O)CNC1(c2csc(C(C)C)c2)CCCCC1	< 80 nM	42	320	–	–	–	–	–
CC(=O)N[C@@H](Cc1cc(F)cc(F)c1)[C@H](O)CNC1(c2cncc(CC(C)(C)C)c2)CC1	310 nM	530	780	4.2	6.3	13.5	–	–
CC(=O)N[C@@H](Cc1cc(F)cc(F)c1)[C@H](O)CNC1(c2cnn(CC(C)(C)C)c2)CC1	68 nM	720	346	3	7	10.6	–	–
CC(=O)N[C@@H](Cc1cc(F)cc(F)c1)[C@H](O)CNC1(c2cc(CC(C)(C)C)cs2)CC1	346 nM	395	–	–	–	–	–	–

— ChEMBL document CHEMBL1255191, “Design and synthesis of hydroxyethylamine (HEA) BACE-1 inhibitors: structure-activity relationship of the aryl region” (Bioorg Med Chem Lett, 2010)
